Experimental data published in ChEMBL document CHEMBL1141286, “Benzochromenones from the marine crinoid Comantheria rotula inhibit hypoxia-inducible factor-1 (HIF-1) in cell-based reporter assays and differentially suppress the growth of certain tumor cell lines” (J Nat Prod, 2007).
The source made the active and inactive calls. The rule behind the calls is not given here.

Experiments:
A549 = assay: Growth inhibition of human A549 cells; assay type: functional
Malme-3M = assay: Growth inhibition of human MALME-3M cells; assay type: functional
HL-60 = assay: Growth inhibition of human HL60 cells; assay type: functional
NCI-H460 = assay: Growth inhibition of human NCI-H460 cells; assay type: functional
SF-268 = assay: Growth inhibition of human SF268 cells; assay type: functional
HCT-116 = assay: Growth inhibition of human HCT116 cells; assay type: functional
NCI-H226 = assay: Growth inhibition of human NCI-H226 cells; assay type: functional
MDA-MB-231 = assay: Growth inhibition of human MDA-MB-231 cells; assay type: functional
KM12 = assay: Growth inhibition of human KM12 cells; assay type: functional
NCI/ADR-RES = assay: Growth inhibition of human NCI/ADR-RES cells; assay type: functional
[1] = DPPH radical scavenging activity relative to Trolox; assay type: functional; set-up: concentration or dose not given beside the values
Summary of the method: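 Compounds were made up as DMSO stocks and diluted in isopropanol to a final 10 μM. Each was mixed with DPPH in isopropanol at 10 μM or 30 μM DPPH, and absorbance was read at 515 nm. Scavenging was calculated as [1 − OD515(compound)/OD515(control)] × 100, then expressed as a percentage of Trolox activity. One experiment was run in triplicate.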

EKVX = assay: Growth inhibition of human EKVX cells; assay type: functional
SF-539 = assay: Growth inhibition of human SF539 cells; assay type: functional
NCI-H322M = assay: Growth inhibition of human NCI-H322M cells; assay type: functional
UO-31 = assay: Growth inhibition of human UO31 cells; assay type: functional
[2] = Inhibition of 1,10-phenanthroline-induced HIF1 activation in T47D cells by TK-luciferase assay; assay type: cell-based; conditions: Homo sapiens
Summary of the method: (§1)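 HIF-1 reporter (pHRE-TK-Luc) assays in transfected PC-3 or T47D cells; HIF-1 induced by hypoxia or by the hypoxia mimetic 1,10-phenanthroline (10 μM); compounds at half-log concentrations; luciferase activity measured; IC50 from experiments in triplicate.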

786-0 = assay: Growth inhibition of human 786-0 cells; assay type: functional
HT-29 = assay: Growth inhibition of human HT29 cells; assay type: functional
BT-549 = assay: Growth inhibition of human BT549 cells; assay type: functional
SK-OV-3 = assay: Growth inhibition of human SK-OV3 cells; assay type: functional
SK-MEL-5 = assay: Growth inhibition of human SK-MEL5 cells; assay type: functional
NCI-H522 = assay: Growth inhibition of human NCI-H522 cells; assay type: functional
TK-10 = assay: Growth inhibition of human TK10 cells; assay type: functional
HOP-62 = assay: Growth inhibition of human HOP62 cells; assay type: functional
RXF 393 = assay: Growth inhibition of human RXF393 cells; assay type: functional
K562 = assay: Growth inhibition of human K562 cells; assay type: functional
SNB-19 = assay: Growth inhibition of human SNB19 cells; assay type: functional
U-251 = assay: Growth inhibition of human U251 cells; assay type: functional
Hs-578T = assay: Growth inhibition of human HS578T cells; assay type: functional
CAKI-1 = assay: Growth inhibition of human CAKI1 cells; assay type: functional
T47D = assay: Inhibition of 1,10-phenanthroline-induced VEGF protein secretion in human T47D cells at 10 uM after 16 hrs by ELISA; assay type: functional, cell-based
Summary of the method: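 T47D cells stimulated with 1,10-phenanthroline, compound at 10 μM; secreted VEGF in conditioned media by ELISA, normalized to cell-lysate protein.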

OVCAR-4 = assay: Growth inhibition of human OVACAR4 cells; assay type: functional
MOLT-4 = assay: Growth inhibition of human MOLT4 cells; assay type: functional; conditions: read-out: Log LC50 (the source's name) (converted)
OVCAR-8 = assay: Growth inhibition of human OVACAR8 cells; assay type: functional
[3] = Inhibition of 1,10-phenanthroline-induced HIF1 activation in PC3 cells by TK-luciferase assay; assay type: cell-based; conditions: Homo sapiens, PC-3; summary of the method: as §1
LOX IMVI = assay: Growth inhibition of human LOXIMVI cells; assay type: functional
[4] = read-out: Log LC50 (the source's name) (converted)

For CCCc1cc(=O)c2c(O)c3c(OC)cc(O)cc3cc2o1, the GI50 (A549) was 19.1 µM, the CC50 (A549; [4]) was over 100 µM and the TGI (A549; read-out: Log TGI (converted)) was 50.1 µM. It also gave a GI50 (Malme-3M) of 25.1 µM, a CC50 (Malme-3M; [4]) of 100 µM and a TGI (Malme-3M; read-out: Log TGI (converted)) of 64.6 µM. The GI50 (HL-60) was 30.9 µM, the LC50 (HL-60) was over 100 µM and the TGI (HL-60; read-out: Log TGI (converted)) was 61.7 µM. It also gave a GI50 (NCI-H460) of 17.8 µM, a CC50 (NCI-H460; [4]) of over 100 µM and a TGI (NCI-H460; read-out: Log TGI (converted)) of 42.7 µM. For the same compound, the GI50 (SF-268) was 20.4 µM, the LC50 (SF-268) was over 100 µM and the TGI (SF-268; read-out: Log TGI (converted)) was 58.9 µM. The GI50 (HCT-116) was 18.6 µM, the CC50 (HCT-116; [4]) was 75.9 µM and the TGI (HCT-116; read-out: Log TGI (converted)) was 37.2 µM. It also gave a GI50 (NCI-H226) of 17.8 µM, a CC50 (NCI-H226; [4]) of over 100 µM and a TGI (NCI-H226; read-out: Log TGI (converted)) of 45.7 µM. For the same compound, the GI50 (MDA-MB-231) was 15.5 µM, the LC50 (MDA-MB-231) was over 100 µM and the TGI (MDA-MB-231; read-out: Log TGI (converted)) was 45.7 µM. The GI50 (KM12) was 17.4 µM, the CC50 (KM12; [4]) was 93.3 µM and the TGI (KM12; read-out: Log TGI (converted)) was 39.8 µM. It also gave a GI50 (NCI/ADR-RES) of 26.3 µM, an LC50 (concentration killing 50% of cells) (NCI/ADR-RES) of over 100 µM and a TGI (NCI/ADR-RES; read-out: Log TGI (converted)) of 75.9 µM. It also gave an Activity [1] of 40%, a GI50 (EKVX) of 28.8 µM and a CC50 (EKVX; [4]) of over 100 µM. For the same compound, the TGI (EKVX; read-out: Log TGI (converted)) was 97.7 µM, the GI50 (SF-539) was 19.5 µM and the LC50 (SF-539) was 81.3 µM. The TGI (SF-539; read-out: Log TGI (converted)) was 39.8 µM, the GI50 (NCI-H322M) was 26.3 µM and the CC50 (NCI-H322M; [4]) was over 100 µM. For the same compound, the TGI (NCI-H322M; read-out: Log TGI (converted)) was over 100 µM, the GI50 (UO-31) was 16.2 µM and the LC50 (UO-31) was over 100 µM. The TGI (UO-31; read-out: Log TGI (converted)) was 42.7 µM, the IC50 [2] was 0.6 µM and the GI50 (786-0) was 25.1 µM. The LC50 (786-0) was over 100 µM, the TGI (786-0; read-out: Log TGI (converted)) was over 100 µM and the GI50 (HT-29) was 18.6 µM. It also gave a CC50 (HT-29; [4]) of 72.4 µM, a TGI (HT-29; read-out: Log TGI (converted)) of 37.2 µM and a GI50 (BT-549) of 18.2 µM. For the same compound, the LC50 (BT-549) was 95.5 µM, the TGI (BT-549; read-out: Log TGI (converted)) was 41.7 µM and the GI50 (SK-OV-3) was 32.4 µM. It also gave an LC50 (SK-OV-3) of over 100 µM, a TGI (SK-OV-3; read-out: Log TGI (converted)) of 85.1 µM and a GI50 (SK-MEL-5) of 14.8 µM. For the same compound, the LC50 (SK-MEL-5) was 52.5 µM, the TGI (SK-MEL-5; read-out: Log TGI (converted)) was 27.5 µM and the GI50 (NCI-H522) was over 100 µM. For the same compound, the CC50 (NCI-H522; [4]) was 41.7 µM, the TGI (NCI-H522; read-out: Log TGI (converted)) was 15.1 µM and the GI50 (TK-10) was 30.2 µM. The LC50 (TK-10) was over 100 µM, the TGI (TK-10; read-out: Log TGI (converted)) was over 100 µM and the GI50 (HOP-62) was 22.9 µM. The CC50 (HOP-62; [4]) was over 100 µM, the TGI (HOP-62; read-out: Log TGI (converted)) was 56.2 µM and the GI50 (RXF 393) was 18.2 µM. For the same compound, the LC50 (RXF 393) was over 100 µM, the TGI (RXF 393; read-out: Log TGI (converted)) was 47.9 µM and the GI50 (K562) was 18.2 µM. The CC50 (K562; [4]) was over 100 µM, the TGI (K562; read-out: Log TGI (converted)) was 56.2 µM and the GI50 (SNB-19) was 32.4 µM. It also gave an LC50 (SNB-19) of 100 µM, a TGI (SNB-19; read-out: Log TGI (converted)) of 100 µM and a GI50 (U-251) of 16.2 µM. For the same compound, the LC50 (U-251) was 95.5 µM, the TGI (U-251; read-out: Log TGI (converted)) was 38.9 µM and the GI50 (Hs-578T) was 25.1 µM. The LC50 (Hs-578T) was over 100 µM, the TGI (Hs-578T; read-out: Log TGI (converted)) was 67.6 µM and the GI50 (CAKI-1) was 30.2 µM. For the same compound, the LC50 (CAKI-1) was over 100 µM, the TGI (CAKI-1; read-out: Log TGI (converted)) was over 100 µM and the Activity (T47D) was “inactive”. It also gave a GI50 (OVCAR-4) of 26.3 µM, an LC50 (OVCAR-4) of over 100 µM and a TGI (OVCAR-4; read-out: Log TGI (converted)) of over 100 µM. For the same compound, the CC50 (MOLT-4) was over 100 µM, the GI50 (OVCAR-8) was 28.8 µM and the LC50 (OVCAR-8) was over 100 µM. The TGI (OVCAR-8; read-out: Log TGI (converted)) was over 100 µM, the IC50 [3] was 0.8 µM and the GI50 (LOX IMVI) was 16.6 µM. It also gave an LC50 (LOX IMVI) of 63.1 µM and a TGI (LOX IMVI; read-out: Log TGI (converted)) of 32.4 µM.
